# pIC50: −log10 of the molar value.
# Key:
# GABA B receptor [1] = target: T1, GABA B receptor (Rattus norvegicus, UniProt O88871+Q9Z0U4); assay: (§1) Inhibition of [3H]CGP-27492 binding to Gamma-aminobutyric acid type B receptor of rat cortex
# In short: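 Displacement of [3H]CGP27492 from rat cerebral cortex membranes, in triplicate. Nonspecific binding defined with 10 µM (R)-(-)-baclofen. IC50 obtained by computer curve fitting to a single-site model.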
# [2] = target: GABA-A receptor; anion channel; assay: Inhibition of [3H]muscimol binding to GABA-A receptor of rat cortex; assay type: tissue-based; conditions: for pIC50: read-out: IC50
# Rattus norvegicus [3] = species: Rattus norvegicus; assay: The compound was tested for inhibition of release of [3H]GABA from rat cortical slices after electrical stimulation.; assay type: functional
# Rattus norvegicus [4] = assay: Deterioration of rotarod performance of rats 0.5-1 hour after subcutaneous administration of compound; assay type: functional, organism-based
# In short: (§2)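 Male Sprague-Dawley rats (120-140 g), eight per dose. Compound is dissolved in water and given orally (5 mL/kg) or subcutaneously into the neck (2 mL/kg). Rats are pre-trained to stay 300 s on an 11 rpm, 6 cm cylinder. Time on the rod (maximum 300 s) is recorded at 0.5-1 h after sc or 1.5-2 h after po dosing. EC50 is the dose in µmol/kg at which 50% fall off within ≤150 s, estimated by Probit.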
# Rattus norvegicus [5] = assay: Deterioration of rotarod performance of rats 1-2 hour after peroral administration of compound; assay type: functional, organism-based; in short: as §2
# GABA-B receptor [6] = target: T2, GABA-B receptor (Homo sapiens, UniProt O75899+Q9UBS5); assay: Inhibition of [3H]baclofen binding to Gamma-aminobutyric acid type B receptor of cat cerebellum; assay type: tissue-based, Felis catus; conditions: target entry is the homologue from another species
# In short: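 Cat cerebellar synaptosomal membranes (200-300 µg protein), prepared by sucrose density gradient, lysis, freezing and repeated washes. […] Stopped by centrifugation and pellet counted. Run in triplicate. Nonspecific binding with 10 µM (R)-(-)-baclofen. IC50 from single-site curve fit.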
# [7] = target: Histamine H1 receptor (Homo sapiens) (UniProt P35367); assay: Inhibition of [3H]- doxepine binding to histamine 1 receptor at 10e-5 M
# [8] = target: Serotonin 3 (5-HT3) receptor (Homo sapiens) (UniProt P46098+A5X5Y0+O95264+Q70Z44+Q8WXA8); assay: Inhibition of [3H]- BRL 43 694 binding to 5-hydroxytryptamine 3 receptor at 10e-5 M; assay type: protein-complex assay
# [9] = target: T3, GABA-A receptor; anion channel (Homo sapiens) (UniProt P14867+P47870+P18507+P28472+P48169+Q99928+Q9UN88+P34903+O00591+O14764+Q8N1C3+P18505+P78334+P47869+P31644+Q16445); assay: Inhibition of [3H]- flunitrazepam binding to GABA-A benzodiazepine receptor at 10e-5 M; assay type: protein-complex assay
# [10] = target: Substance-P receptor (Homo sapiens) (UniProt P25103); assay: Inhibition of [3H]-substance P binding to Tachykinin receptor 1 at 10e-5 M
# [11] = target: T4, Adenosine receptor A1 (Homo sapiens) (UniProt P30542); assay: Inhibition of [3H]- N-6-CA binding to Adenosine A1 receptor at 10e-5 M
# T4 sequence (whole entry): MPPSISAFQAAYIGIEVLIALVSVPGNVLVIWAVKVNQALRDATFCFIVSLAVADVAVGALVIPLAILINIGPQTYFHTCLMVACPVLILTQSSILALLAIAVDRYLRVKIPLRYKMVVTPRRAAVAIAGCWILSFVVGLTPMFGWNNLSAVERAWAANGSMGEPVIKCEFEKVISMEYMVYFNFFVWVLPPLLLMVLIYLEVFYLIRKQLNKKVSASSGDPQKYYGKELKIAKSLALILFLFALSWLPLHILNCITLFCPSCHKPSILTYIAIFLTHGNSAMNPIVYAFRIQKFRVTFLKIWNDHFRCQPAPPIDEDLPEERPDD
# [12] = The compound was tested for blockade of the monosynaptic reflexes in the hemisected neonatal spinal cord; assay type: functional, Rattus norvegicus
# [13] = target: Adrenergic receptor alpha-1 (Homo sapiens) (UniProt P35348+P25100+P35368); assay: Inhibition [3H]- prazosin binding to Alpha-1 adrenergic receptor at 10e-5 M; assay type: protein assay
# [14] = target: Adrenergic receptor alpha-2 (Homo sapiens) (UniProt P08913+P18825+P18089); assay: Inhibition of [3H]- clonidine binding to Alpha-2 adrenergic receptor at 10e-5 M; assay type: protein assay
# [15] = target: T5, Adrenergic receptor beta (Homo sapiens) (UniProt P08588+P07550+P13945); assay: Inhibition of [3H]- DHA binding to Beta adrenergic receptor; assay type: protein assay; conditions: concentration not given here
# [16] = target: T3, GABA-A receptor; anion channel (Homo sapiens); assay: Inhibition of [3H]- muscimol binding to Gamma-aminobutyric acid A (GABA-A) receptor at 10e-5 M; assay type: protein-complex assay
# [17] = target: T6, Serotonin 2 (5-HT2) receptor (Homo sapiens) (UniProt P41595+P28223+P28335); assay: Ketanserin binding to 5-hydroxytryptamine 2 receptor at 10e-5 M; assay type: protein assay
# [18] = target: Muscarinic acetylcholine receptor (Homo sapiens) (UniProt P20309+P08173+P11229+P08172+P08912); assay: Inhibition of [3H]CMD binding to muscarinic ACh receptor at 10e-5 M; assay type: protein assay
# [19] = Inhibition of [3H]- 5-HT binding to 5-hydroxytryptamine 1 receptor at 10e-5 M
# [20] = target: Mu-type opioid receptor (Homo sapiens) (UniProt P35372); assay: Inhibition of [3H]- naloxone binding to mu-opiate receptor at 10e-5 M
# GABA-B receptor [21] = target: T2, GABA-B receptor; assay: Inhibition of [3H]CGP-27492 binding to cat Gamma-aminobutyric acid type B receptor; assay type: protein-complex assay, Felis catus; conditions: target entry is the homologue from another species
# Rattus norvegicus [22] = assay: Deterioration of rotarod performance of rats 1-2 hour after subcutaneous administration of compound; assay type: functional, organism-based
# [23] = target: T6, Serotonin 2 (5-HT2) receptor (Homo sapiens); assay: Inhibition of [3H]ketanserin binding to 5-hydroxytryptamine 2 receptor at 10e-5 M; assay type: protein assay
# [24] = target: GABA-B receptor (Homo sapiens) (UniProt Q9UBS5+O75899); assay: Inhibition of [3H]baclofen binding to Gamma-aminobutyric acid type B receptor of cat cerebellum at 10e-5 M; assay type: tissue-based; conditions: Felis catus, target entry is the homologue from another species
# GABA-B receptor [25] = target: T2, GABA-B receptor; assay: Inhibition of [3H]-baclofen binding to Gamma-aminobutyric acid type B receptor of cat cerebellum; assay type: tissue-based, Felis catus; conditions: target entry is the homologue from another species
# GABA B receptor [26] = target: T1, GABA B receptor; assay: as §1; remark: listed apart in the source
# [27] = target: T5, Adrenergic receptor beta (Homo sapiens); assay: Inhibition of [3H]- DHA binding to Beta adrenergic receptor at 10e-5 M; assay type: protein assay
# Rattus norvegicus [28] = assay: Deterioration of rotarod performance of rats 1.2 hour after subcutaneous administration of compound; assay type: functional, organism-based
# T2 sequence (Q9UBS5 whole entry): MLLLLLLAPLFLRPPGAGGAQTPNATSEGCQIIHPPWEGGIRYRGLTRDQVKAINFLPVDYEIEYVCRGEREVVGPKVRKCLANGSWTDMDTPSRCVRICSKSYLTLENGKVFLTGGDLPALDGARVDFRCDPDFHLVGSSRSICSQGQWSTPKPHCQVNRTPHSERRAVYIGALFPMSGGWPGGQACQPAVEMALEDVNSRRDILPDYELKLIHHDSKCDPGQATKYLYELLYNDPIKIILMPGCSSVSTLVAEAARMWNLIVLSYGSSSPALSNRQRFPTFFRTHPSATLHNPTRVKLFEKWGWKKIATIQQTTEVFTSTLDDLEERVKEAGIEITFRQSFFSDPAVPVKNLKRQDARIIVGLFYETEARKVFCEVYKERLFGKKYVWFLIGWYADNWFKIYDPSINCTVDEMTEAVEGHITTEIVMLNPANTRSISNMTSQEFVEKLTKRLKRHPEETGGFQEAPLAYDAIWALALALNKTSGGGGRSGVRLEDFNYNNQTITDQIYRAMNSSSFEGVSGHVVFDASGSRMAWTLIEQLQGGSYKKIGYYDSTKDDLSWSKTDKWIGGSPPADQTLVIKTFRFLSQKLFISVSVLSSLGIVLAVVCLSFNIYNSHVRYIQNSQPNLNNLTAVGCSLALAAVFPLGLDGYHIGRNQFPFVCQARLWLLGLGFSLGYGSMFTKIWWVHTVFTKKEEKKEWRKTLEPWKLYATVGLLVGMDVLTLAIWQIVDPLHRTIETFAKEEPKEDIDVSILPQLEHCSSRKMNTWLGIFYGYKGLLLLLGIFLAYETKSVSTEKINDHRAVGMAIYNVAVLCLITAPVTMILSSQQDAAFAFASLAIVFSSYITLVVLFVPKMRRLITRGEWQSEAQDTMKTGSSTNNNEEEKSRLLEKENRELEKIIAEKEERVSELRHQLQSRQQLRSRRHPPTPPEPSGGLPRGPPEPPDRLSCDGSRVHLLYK
# T2 sequence (O75899 whole entry): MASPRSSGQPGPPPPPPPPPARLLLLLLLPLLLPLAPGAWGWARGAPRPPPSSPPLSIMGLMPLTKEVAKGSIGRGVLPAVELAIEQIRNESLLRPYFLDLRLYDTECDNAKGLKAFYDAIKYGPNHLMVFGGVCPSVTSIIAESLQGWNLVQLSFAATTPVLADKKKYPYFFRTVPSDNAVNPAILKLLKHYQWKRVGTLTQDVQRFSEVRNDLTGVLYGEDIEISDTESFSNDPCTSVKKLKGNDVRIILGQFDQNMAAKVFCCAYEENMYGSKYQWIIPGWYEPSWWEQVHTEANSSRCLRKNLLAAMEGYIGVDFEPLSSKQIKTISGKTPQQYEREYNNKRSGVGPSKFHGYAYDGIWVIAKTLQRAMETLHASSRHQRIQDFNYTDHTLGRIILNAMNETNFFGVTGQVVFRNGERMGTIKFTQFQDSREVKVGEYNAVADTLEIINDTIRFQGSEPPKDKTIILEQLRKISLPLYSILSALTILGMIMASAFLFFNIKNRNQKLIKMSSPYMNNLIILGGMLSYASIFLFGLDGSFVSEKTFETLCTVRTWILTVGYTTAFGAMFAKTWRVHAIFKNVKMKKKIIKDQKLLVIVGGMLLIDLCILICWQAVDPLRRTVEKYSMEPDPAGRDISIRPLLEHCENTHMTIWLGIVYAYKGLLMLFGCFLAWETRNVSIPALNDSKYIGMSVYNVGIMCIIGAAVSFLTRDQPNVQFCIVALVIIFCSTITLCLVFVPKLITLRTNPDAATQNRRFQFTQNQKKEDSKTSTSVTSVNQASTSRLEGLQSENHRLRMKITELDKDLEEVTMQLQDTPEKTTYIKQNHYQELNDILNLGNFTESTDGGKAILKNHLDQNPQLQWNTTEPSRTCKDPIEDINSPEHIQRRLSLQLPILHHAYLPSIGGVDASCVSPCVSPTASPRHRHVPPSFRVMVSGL
# Chain of Substance-P receptor (Homo sapiens) (P25103 whole entry): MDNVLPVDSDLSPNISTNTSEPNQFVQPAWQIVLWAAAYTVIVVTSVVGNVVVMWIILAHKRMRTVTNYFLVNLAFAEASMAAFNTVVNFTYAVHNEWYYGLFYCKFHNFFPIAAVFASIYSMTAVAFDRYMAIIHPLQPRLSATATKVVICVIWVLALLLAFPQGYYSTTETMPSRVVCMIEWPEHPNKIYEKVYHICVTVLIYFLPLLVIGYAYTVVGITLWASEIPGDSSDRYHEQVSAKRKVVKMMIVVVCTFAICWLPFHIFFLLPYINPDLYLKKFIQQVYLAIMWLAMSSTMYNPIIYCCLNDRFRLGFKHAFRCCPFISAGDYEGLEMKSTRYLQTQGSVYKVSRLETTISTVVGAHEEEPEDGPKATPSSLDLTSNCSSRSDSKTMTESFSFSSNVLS
# T1 sequence (Q9Z0U4 whole entry): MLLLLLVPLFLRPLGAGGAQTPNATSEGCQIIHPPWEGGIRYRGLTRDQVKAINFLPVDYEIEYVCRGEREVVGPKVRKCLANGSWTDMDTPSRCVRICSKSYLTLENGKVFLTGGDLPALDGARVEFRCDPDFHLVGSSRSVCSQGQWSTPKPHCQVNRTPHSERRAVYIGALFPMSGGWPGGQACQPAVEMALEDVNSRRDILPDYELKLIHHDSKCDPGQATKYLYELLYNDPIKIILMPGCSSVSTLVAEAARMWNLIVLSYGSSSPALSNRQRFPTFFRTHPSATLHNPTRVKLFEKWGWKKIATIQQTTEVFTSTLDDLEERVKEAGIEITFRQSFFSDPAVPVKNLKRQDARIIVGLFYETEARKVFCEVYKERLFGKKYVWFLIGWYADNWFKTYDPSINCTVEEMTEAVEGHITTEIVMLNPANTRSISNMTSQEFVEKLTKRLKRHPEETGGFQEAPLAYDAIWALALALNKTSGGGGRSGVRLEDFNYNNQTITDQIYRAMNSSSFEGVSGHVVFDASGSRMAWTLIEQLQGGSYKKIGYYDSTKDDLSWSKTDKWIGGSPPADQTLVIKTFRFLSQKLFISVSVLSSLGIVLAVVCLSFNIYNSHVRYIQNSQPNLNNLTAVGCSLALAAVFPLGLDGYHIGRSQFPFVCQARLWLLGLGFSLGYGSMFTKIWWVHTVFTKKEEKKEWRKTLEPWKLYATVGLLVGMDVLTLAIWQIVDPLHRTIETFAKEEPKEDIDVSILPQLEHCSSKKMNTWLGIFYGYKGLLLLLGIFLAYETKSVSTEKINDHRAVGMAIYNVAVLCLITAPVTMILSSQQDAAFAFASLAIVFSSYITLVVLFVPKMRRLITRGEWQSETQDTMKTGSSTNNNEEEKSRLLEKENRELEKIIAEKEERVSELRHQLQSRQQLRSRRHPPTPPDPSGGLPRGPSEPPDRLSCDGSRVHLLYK
# T1 sequence (O88871 whole entry): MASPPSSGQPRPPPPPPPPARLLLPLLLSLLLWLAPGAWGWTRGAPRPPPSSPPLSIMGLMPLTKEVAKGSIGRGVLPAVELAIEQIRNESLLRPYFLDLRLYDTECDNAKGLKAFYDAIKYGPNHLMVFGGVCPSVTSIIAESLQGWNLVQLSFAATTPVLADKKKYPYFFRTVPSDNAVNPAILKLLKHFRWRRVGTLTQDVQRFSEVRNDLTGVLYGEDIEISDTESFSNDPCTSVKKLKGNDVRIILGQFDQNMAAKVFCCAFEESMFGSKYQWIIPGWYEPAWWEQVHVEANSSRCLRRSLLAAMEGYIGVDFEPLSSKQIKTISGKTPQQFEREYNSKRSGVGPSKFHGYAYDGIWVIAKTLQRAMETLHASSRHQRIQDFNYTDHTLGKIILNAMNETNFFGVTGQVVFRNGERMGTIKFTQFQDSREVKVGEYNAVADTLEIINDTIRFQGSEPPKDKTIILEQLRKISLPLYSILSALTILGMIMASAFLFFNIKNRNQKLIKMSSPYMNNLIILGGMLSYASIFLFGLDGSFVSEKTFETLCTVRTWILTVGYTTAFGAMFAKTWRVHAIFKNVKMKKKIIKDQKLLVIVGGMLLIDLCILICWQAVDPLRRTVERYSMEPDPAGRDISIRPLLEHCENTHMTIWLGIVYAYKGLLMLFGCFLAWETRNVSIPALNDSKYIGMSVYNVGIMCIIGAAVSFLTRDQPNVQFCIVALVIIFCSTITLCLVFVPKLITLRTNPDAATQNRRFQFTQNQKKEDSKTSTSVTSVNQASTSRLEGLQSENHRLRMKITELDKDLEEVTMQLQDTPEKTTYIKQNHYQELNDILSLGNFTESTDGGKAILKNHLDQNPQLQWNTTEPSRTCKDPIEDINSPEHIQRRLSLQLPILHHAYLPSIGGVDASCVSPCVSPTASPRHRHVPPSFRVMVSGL
# Chain of Histamine H1 receptor (Homo sapiens) (P35367 whole entry): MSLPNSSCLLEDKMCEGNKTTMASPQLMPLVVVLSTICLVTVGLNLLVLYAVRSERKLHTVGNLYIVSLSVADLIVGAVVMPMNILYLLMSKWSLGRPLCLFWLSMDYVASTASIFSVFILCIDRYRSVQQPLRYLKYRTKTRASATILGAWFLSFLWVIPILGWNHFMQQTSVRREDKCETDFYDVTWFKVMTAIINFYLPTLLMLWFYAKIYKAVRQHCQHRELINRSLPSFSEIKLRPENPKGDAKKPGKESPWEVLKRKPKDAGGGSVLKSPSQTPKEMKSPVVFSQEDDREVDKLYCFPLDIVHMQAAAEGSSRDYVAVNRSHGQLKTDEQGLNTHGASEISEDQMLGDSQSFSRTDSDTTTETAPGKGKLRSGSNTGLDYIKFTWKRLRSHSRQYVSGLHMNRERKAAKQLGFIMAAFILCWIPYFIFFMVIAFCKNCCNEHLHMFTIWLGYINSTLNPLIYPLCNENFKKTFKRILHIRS
smiles,measurement,setting,value
NCCCP(=O)(O)O,pIC50,GABA B receptor [1],5.17
NCCCP(=O)(O)CO,pIC50,GABA B receptor [1],5.98
NC[C@@H](CC(=O)O)c1ccc(Cl)cc1,pIC50,[2],2.81
same,pIC50,Rattus norvegicus [3],3.67
same,EC50,Rattus norvegicus [4],> 200 µM/kg
same,EC50,Rattus norvegicus [5],> 200 µM/kg
NCC(C[PH](=O)O)c1ccc(Cl)cc1 (centres undefined),pIC50,GABA-B receptor [6],7.41
same,EC50,Rattus norvegicus [4],19 µM/kg
CP(=O)(O)/C=C\CN,pIC50,GABA B receptor [1],4.78
CCC(CCN)P(C)(=O)O (centres undefined),pIC50,GABA B receptor [1],4.73
CP(=O)(O)/C=C/CN,pIC50,GABA B receptor [1],6.18
NCC(O)(C[PH](=O)O)c1ccc(Cl)cc1 (centres undefined),pIC50,GABA B receptor [1],7.19
CP(=O)(O)C(CCN)C(F)(F)F (centres undefined),pIC50,GABA B receptor [1],4.17
CP(=O)(O)CCCN,inhibition,[7],30%
same,inhibition,[8],0%
same,inhibition,[9],0%
same,inhibition,[10],2%
same,inhibition,[11],6%
same,pIC50,[12],7.30
same,IC50,[2],Not Active
same,pIC50,Rattus norvegicus [3],6.35
same,inhibition,[13],6%
same,EC50,Rattus norvegicus [4],2 µM/kg
same,inhibition,[14],9%
same,inhibition,[15],0%
same,inhibition,[16],0%
same,inhibition,[17],0%
same,inhibition,[18],0%
same,inhibition,[19],46%
same,inhibition,[20],0%
CC(CCN)P(C)(=O)O (centres undefined),pIC50,GABA-B receptor [21],6.78
same,pIC50,GABA B receptor [1],6.85
CP(=O)(O)C[C@@H](O)CN,inhibition,[7],22%
same,inhibition,[8],0%
same,inhibition,[9],0%
same,inhibition,[10],7%
same,inhibition,[11],16%
same,pIC50,[12],6.79
same,pIC50,Rattus norvegicus [3],6.40
same,EC50,Rattus norvegicus [22],36 µM/kg
same,inhibition,[13],0%
same,EC50,Rattus norvegicus [4],2 µM/kg
same,inhibition,[14],0%
same,inhibition,[15],9%
same,inhibition,[16],0%
same,inhibition,[23],36%
same,inhibition,[18],0%
same,pIC50,GABA B receptor [1],7.35
same,inhibition,[19],7%
same,inhibition,[20],0%
NCCCP(=O)(O)C(F)F,pIC50,Rattus norvegicus [3],4.97
same,EC50,Rattus norvegicus [4],22 µM/kg
same,pIC50,GABA B receptor [1],7.05
NCCC(c1ccccc1)[PH](=O)O (centres undefined),inhibition,[24],10%
NCCC[PH](=O)O,pIC50,GABA-B receptor [25],8.62
same,inhibition,[7],0%
same,inhibition,[9],24%
same,inhibition,[10],9%
same,inhibition,[11],2%
same,pIC50,[12],4.22
same,pIC50,[2],5.77
same,pIC50,Rattus norvegicus [3],6.97
same,inhibition,[13],16%
same,EC50,Rattus norvegicus [4],> 813 µM/kg
same,pIC50,GABA B receptor [26],8.27
same,inhibition,[16],65%
same,inhibition,[23],0%
same,inhibition,[18],27%
same,inhibition,[19],13%
same,inhibition,[27],0%
same,inhibition,[20],0%
NCC(C[PH](=O)O)c1ccc(F)cc1 (centres undefined),pIC50,GABA-B receptor [6],6.44
NCC(O)C[PH](=O)O (centres undefined),pIC50,GABA-B receptor [25],7.74
NCC(CC(=O)O)c1ccc(Cl)cc1 (racemic) [BACLOFEN],pIC50,[2],2.98
same,EC50,Rattus norvegicus [22],52 µM/kg
same,EC50,Rattus norvegicus [4],24 µM/kg
CP(=O)(O)C(O)CCN (centres undefined),pIC50,GABA B receptor [1],5.94
NC[C@H](CC(=O)O)c1ccc(Cl)cc1 [ARBACLOFEN],pIC50,[12],6.49
same,pIC50,[2],3.02
same,pIC50,Rattus norvegicus [3],6.48
same,EC50,Rattus norvegicus [28],16 µM/kg
same,EC50,Rattus norvegicus [4],9 µM/kg
CP(=O)(O)C[C@H](O)CN,pIC50,[12],6.37
same,pIC50,Rattus norvegicus [3],6.22
same,EC50,Rattus norvegicus [22],135 µM/kg
same,EC50,Rattus norvegicus [4],13 µM/kg
same,pIC50,GABA B receptor [1],6.82
NCC(C[PH](=O)O)c1ccccc1 (centres undefined),pIC50,GABA-B receptor [6],6.06
NCC(O)CP(=O)(O)C(F)F (centres undefined),pIC50,GABA B receptor [1],6.67
CCP(=O)(O)CCCN,pIC50,GABA-B receptor [25],5.87
same,IC50,[2],Not Active
same,pIC50,GABA B receptor [26],5.70
CP(=O)(O)CC(O)CN (centres undefined),pIC50,GABA-B receptor [21],7.54
same,pIC50,GABA B receptor [1],7.11

# — ChEMBL document CHEMBL1128747, “Phosphinic acid analogues of GABA. 1. New potent and selective GABAB agonists” (J Med Chem, 1995)
